Compounds with a hit are over-represented: about 3.7% of the library has one in this group of screens.
TAAR1 antag = antagonists of human TAAR1. Q96RJ0. CHO RD-HGA16 TAAR1, Fluo-8 calcium fluorescence, antagonist. inhibition, % at 3 µM. hit rate 1.5% among 360,000;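 active = inhibition above a per-plate cutoff, the mean inhibition of test compounds on that plate plus 3 SD, cut at about 49% in these data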;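 also: 0% = DMSO plus EC80 beta-PEA response and 100% = DMSO alone without agonist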
Target sequence (Q96RJ0 whole entry, looked up): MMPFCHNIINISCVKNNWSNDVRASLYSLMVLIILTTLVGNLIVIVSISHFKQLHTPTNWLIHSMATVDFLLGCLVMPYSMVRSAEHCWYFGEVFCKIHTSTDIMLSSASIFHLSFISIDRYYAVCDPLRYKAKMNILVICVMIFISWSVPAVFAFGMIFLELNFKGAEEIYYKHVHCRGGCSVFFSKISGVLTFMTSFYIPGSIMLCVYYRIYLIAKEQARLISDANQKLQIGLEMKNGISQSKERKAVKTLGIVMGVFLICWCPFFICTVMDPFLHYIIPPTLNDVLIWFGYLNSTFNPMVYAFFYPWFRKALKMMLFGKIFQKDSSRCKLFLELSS
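Material: RD-HGA16 CHO cells with stable hTAAR1 and Gα16; Dosing: single nominal final test compound concentration of 3 µM; Schedule: seeding 17-24 h prior, 75-min 37 °C, 30-min RT dye loading; Detection: kinetic Fluo-8 calcium fluorescence measurement; Measure: % inhibition from peak post-agonist over basal fluorescence ratio; Benchmarks: vehicle and agonist controls.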
TAAR1 ag = agonists of human TAAR1; CHO RD-HGA16 TAAR1, Fluo-8 calcium fluorescence; vehicle wells 0%, saturating PEA agonist 100%; hit rate 0.99% among 360,000; activation, % at 3 µM; Q96RJ0; AID 624467;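 active = activation above the mean activation of all test compounds in the run plus 3 SD, cut at about 38% in these data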
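Signal – calcium-sensitive Fluo-8 signal, excitation 470-495, emission 515-575 nm · System – RD-HGA16 (CHO) cells co-expressing Gα16 and hTAAR1 · Incubation – 17-24 h seeding, 75 min 37 °C dye, 30 min RT · Compound dosing – 3 µM single concentration · Repeats – no replicates (n 1)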
HCV NS3 hel inh = HCV NS3 helicase inhibition | hit rate 0.56% among 290,000 | NS3 helicase DNA unwinding, Cy5 molecular beacon fluorescence | inhibition, % at 10.9 µM | AID 1800;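 active = inhibition above the mean of all tested compounds plus 3 SD, set per campaign, cut at about 35% in these data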;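 also: 0% = DMSO wells and 100% = thioflavine S control wells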
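Control set: DMSO versus 110 µM thioflavine S; Material: NS3 helicase fragment of HCV; Measured by: Cy5 fluorescence at 0 and 60 min, beacon hairpin quenching; Read-out basis: percent inhibition from t60/t0 fluorescence ratio; Times: reaction time 60 min, 25 °C; Repeats: single replicate; Compound dosing: single dose, 10.9 µM nominal final, DMSO 0.8% final.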
HCV core dimer = blocks dimerization of HCV core protein. TR-FRET GST/Flag-core106 dimerization, 1536-well. inhibition, % at 5 µM. hit rate 0.33% among 300,000;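 active = inhibition above the mean of all tested compounds plus 3 SD, set per screening campaign, cut at about 45% in these data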
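Assay system – GST-tagged and Flag-tagged HCV core protein residues 1-106 · Quantity – core106 proteins, GST 13.5 nM and Flag 17 nM · Benchmarks – unlabelled core106 and no-GST-core106 wells · Read-out basis – percent inhibition of core106 dimerization signal · Detection – time-resolved FRET, ex 340 nm, em 617 and 671 nm · Schedule – 4 h at 22.5 °C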
rCAG RNA binder = r(CAG) repeat RNA binding | AID 651821 | TO-PRO-1 dye displacement fluorescence | inhibition, % at 3 µM | hit rate 1.3% among 370,000;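 active = inhibition above the plate cutoff, the mean of all test compounds on that plate plus 3 SD, cut at about 35% in these data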;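 also: 0% = DMSO alone and 100% = 100 µM mitoxantrone as full dye displacement; higher means more dye released from RNA so lower well fluorescence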
TAAR1 ag conf = human TAAR1 agonism, confirmed. shares compounds with TAAR1 ag. CHO RD-HGA16 TAAR1, Fluo-8 calcium fluorescence; scaled: DMSO 0%, maximal phenethylamine 100%. activation, % at 3 µM. hit rate 82% among 2,400;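 active = activation above a cutoff set at the run's mean compound activation plus 3 SD, cut at about 39% in these data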
Ga16 ag counter = nonselective agonism, TAAR1 counter-screen; CHO-Ga16 parental, Fluo-8 calcium fluorescence; normalized to maximal ATP response, DMSO zero; activation, % at 3 µM; hit rate 50% among 2,400; shares compounds with TAAR1 ag;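 active = activation above the run cutoff, the mean activation over all tested wells plus 3 SD, cut at about 12% in these data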;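 also: 0% = DMSO wells and 100% = maximal ATP response on the peak over basal ratio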
TAAR1 desensitize = human TAAR1 agonist that also desensitizes the receptor | shares compounds with TAAR1 ag | hit rate 46% among 2,400 | CHO RD-HGA16 hTAAR1, Fluo-8 calcium, beta-PEA response inhibition | AID 651951 | inhibition, % at 3 µM;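 active = inhibition above the run cutoff, the mean inhibition of all test compounds plus 3 SD, cut at about 49% in these data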;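 also: beta-PEA stimulus applied at its EC80; loss of beta-PEA calcium signal after compound pretreatment read as receptor desensitization; 0% = DMSO with beta-PEA at EC80 and 100% = DMSO alone without agonist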
Ga16 antag count = nonselective Ga16 antagonism, counter-screen. shares compounds with TAAR1 ag. CHO-Ga16 ATP-induced calcium, Fluo-8 fluorescence. inhibition, % at 3 µM. hit rate 39% among 2,400. AID 651952;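 active = inhibition above the plate's mean compound inhibition plus 3 SD, computed per plate, cut at about 22% in these data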;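 also: 0% = EC80 ATP with DMSO and 100% = DMSO wells without ATP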
Starred values were filed as active, the others as inactive; · = not tested or not shown.

SMILES	TAAR1 antag	TAAR1 ag	HCV NS3 hel inh	HCV core dimer	rCAG RNA binder	TAAR1 ag conf	Ga16 ag counter	TAAR1 desensitize	Ga16 antag count
COc1cc(OC)cc(C(=O)NC(=S)NNC(=O)[C@H]2C[C@@H]2c2ccccc2)c1	107.1*	173.7*	-3.9	-5.0	7.5	113.0*	101.7*	89.3*	65.0*
O=C1C[C@@H](O)[C@H](O)c2cccc(O)c21	·	·	·	·	5.5	·	·	·	·
O=C(C(=O)N1CCC(CNC(=O)c2ccccc2F)CC1)c1cc2ccccc2o1	11.3	0.3	·	·	2.0	·	·	·	·
O=C(NCCCN1CCCC1)c1ccc2c(c1)N(Cc1ccccc1)CCS2	-9.3	6.0	-55.1	0.5	5.7	·	·	·	·
COc1ccccc1NC(=O)c1c(NC(=O)CCC(=O)O)sc2c1CCCCC2	-10.5	5.7	8.8	0.8	13.3	·	·	·	·
O=C(O)c1ccc(CSc2nnnn2-c2ccc(F)cc2)cc1	-6.0	1.9	5.0	4.7	2.3	·	·	·	·
C=CCc1cc(OC)ccc1OCCOCCN1CCc2ccccc2C1	-12.4	48.3*	-20.0	2.2	-8.3	56.4*	6.0	13.5	3.8
COC(=O)CSc1nc(-c2ccccc2)cc(-c2ccco2)c1C#N	40.3	13.2	22.3	14.9	8.6	·	·	·	·
Cc1cc(NS(=O)(=O)c2ccc(NC(=O)CSc3nnc(-c4cnccn4)n3-c3ccccc3)cc2)nc(C)n1	·	·	·	·	15.9	·	·	·	·
COc1ccc(N2CCN(C(=O)c3ccc(-c4nc5ccccc5s4)o3)CC2)cc1	-4.5	1.5	·	·	3.8	·	·	·	·
O=C1CSc2ccc(C(=O)N3CCCC(C(=O)N4CCCC4)C3)cc2N1 (configuration not stated)	·	·	·	·	2.2	·	·	·	·
CC(=NCCc1ccccc1)C1=C(O)COC1=O	30.8	82.8*	8.3	-4.0	-3.8	77.8*	2.5	46.3	9.6
N#C/C(=C/c1ccc(N2CCCCC2)o1)C(=O)Nc1ccc(Cl)cc1	108.6*	312.3*	9.9	-11.6	-19.0	127.3*	165.7*	95.6*	92.2*
O=C(c1ccco1)c1cn(CC(=O)N2CCCCCC2)c2ccccc12	-37.4	6.9	-6.6	5.5	-1.2	·	·	·	·
NC(=O)CSc1nc2c(sc(=S)n2-c2ccccc2)c(=O)[nH]1	-13.9	0.7	25.1	·	6.8	·	·	·	·
Cc1ccc(-c2c(C(=O)N/N=C/c3cccs3)nnn2-c2nonc2N)cc1	·	·	2.5	-0.9	·	·	·	·	·
C/C(=N\NC(=O)c1nnn(-c2nonc2N)c1-c1ccc2c(c1)OCO2)c1ccccc1	2.7	60.2*	12.7	-7.7	6.3	96.1*	46.4*	22.3	13.1
CCCC(=NC(C)CC)C1=C(O)CC(c2ccccc2)CC1=O (configuration not stated)	-1.4	57.8*	-11.0	7.5	-7.2	86.3*	55.7*	2.1	5.6
CC1=C(C)CC(C(=O)NCCc2ccc(F)cc2)C(C(=O)O)C1 (configuration not stated)	45.4	73.2*	3.3	1.4	-4.0	75.3*	3.5	27.3	-6.2
N#Cc1cc(C(=O)c2ccccc2O)cn(-c2nccs2)c1=O	71.1*	125.7*	17.8	16.0	-38.3	90.4*	84.1*	64.7*	58.8*
CCCOc1ccc(C(=O)NNC(=S)NC(=O)c2ccco2)cc1	105.1*	156.4*	-4.1	-6.4	25.5	147.2*	119.3*	103.6*	71.6*
COc1ccc2c(c1)CCCN2C(=O)C1CCCN(S(=O)(=O)c2cccc3ccccc23)C1 (configuration not stated)	·	·	·	·	7.6	·	·	·	·
CCn1c(CSc2nc(C)cc(C)n2)nnc1SCC(=O)Nc1nc(-c2ccccc2)cs1	45.3	58.9*	4.5	9.0	-0.1	65.1*	32.3*	44.3	32.5*
CCC(=O)NCC[C@@H]1CCc2ccc3c(c21)CCO3	·	·	·	·	3.5	·	·	·	·
CC1(c2ccc([N+](=O)[O-])cc2)NC(=O)N(CC(=O)c2ccc3c(c2)OCO3)C1=O (configuration not stated)	47.2	90.1*	·	2.5	6.3	117.3*	70.5*	75.9*	36.7*
SMILES	TAAR1 antag	TAAR1 ag	HCV NS3 hel inh	HCV core dimer	rCAG RNA binder	TAAR1 ag conf	Ga16 ag counter	TAAR1 desensitize	Ga16 antag count
COc1ccc(CCNC(=O)C2CCN(C(=O)c3ccc([N+](=O)[O-])cc3)CC2)cc1	8.5	-0.8	-5.4	2.0	-6.5	·	·	·	·
Cc1cc(NC(=O)CN2C(=O)NC(C)(c3ccc(OC(F)F)cc3)C2=O)no1 (configuration not stated)	39.7	83.3*	6.8	-11.8	0.1	-4.4	-1.9	-7.8	-1.2
Cc1ccccc1NC(=O)CCS(=O)(=O)c1ccccc1	·	·	·	·	3.1	·	·	·	·
CCCOc1ccc(C(=O)NNC(=S)NC(=O)c2ccccc2)cc1	105.8*	161.1*	10.0	9.4	27.6	146.6*	117.3*	106.4*	95.0*
O=S(=O)(c1ccc(F)cc1)N1CCCc2nc(-c3ccc(F)cc3)ccc21	0.1	-0.1	·	·	2.6	·	·	·	·
O=C(c1cc(-c2ccc(O)cc2)on1)N1CCc2ccccc2C1	33.0	71.5*	-8.8	5.7	6.2	91.1*	17.2*	67.1*	10.5
O=C(N/N=C/c1cc([N+](=O)[O-])cc(Br)c1O)C12CC3CCC(CC(C3)C1)C2	9.9	50.0*	2.4	4.2	4.2	65.8*	54.1*	22.7	14.2
Cc1ccccc1NC(=O)C1Cc2ccccc2CN1C(=O)c1ccco1 (configuration not stated)	3.2	0.5	11.3	13.3	9.0	·	·	·	·
Clc1ccc2nc(N3CCNCC3)nc(-c3ccccc3)c2c1	-4.8	56.6*	-50.4	0.4	9.8	58.1*	28.5*	33.7	14.4
CCCOc1ccc(C(=O)NNC(=S)NC(=O)c2cc(-c3ccccc3)nc3ccccc23)cc1	21.8	55.1*	-17.2	23.8	2.8	82.5*	71.5*	76.7*	73.7*
CCCCCCCCN1C(=O)[C@@H](CC(=O)N2CCN(C(=O)c3ccco3)CC2)C[C@@]2(C(=O)OC)C1=C[C@H](COCc1ccccc1)O[C@@H]2C	·	·	·	·	6.2	·	·	·	·
CCOc1ccc(-c2c(C(=O)N/N=C/c3cccs3)nnn2-c2nonc2N)cc1	21.2	96.0*	1.3	6.0	10.7	126.8*	80.0*	60.0*	31.8*
